Results reported in ChEMBL document CHEMBL2163325, “Discovery of phosphoinositide 3-kinases (PI3K) p110β isoform inhibitor 4-[2-hydroxyethyl(1-naphthylmethyl)amino]-6-[(2S)-2-methylmorpholin-4-yl]-1H-pyrimidin-2-one, an effective antithrombotic agent without associated bleeding and insulin resistance” (Bioorg Med Chem Lett, 2012).
pIC50: −log10 of the molar value.

Columns and labels:
Rattus norvegicus = assay: Toxicity in overnight fasted Sprague-Dawley rat assessed as induction of insulin resistance administered as 30 mins infusion; assay type: organism-based; settings: in vivo, iv, 0.5 h
In short: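 Overnight fasted SD rats (N = 6) infused with 4 consecutive escalating doses, each over 30 min. Blood taken at the end of each interval for plasma exposure, glucose and insulin. HOMA index is glucose × insulin, normalized to vehicle controls (N = 4) and pretreatment medians. Mean ± SEM.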

[1] = Toxicity in human adipocytes assessed as inhibition of insulin-induced glucose uptake; assay type: cell-based, Adipocyte
[2] = Lipophilicity, log D of the compound at pH 7.4 by HPLC analysis; assay type: physicochemical; settings: buffer
In short: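 LogD measured at pH 7.4 by HPLC.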

[3] = biological target: Phosphatidylinositol 4,5-bisphosphate 3-kinase catalytic subunit alpha isoform (Homo sapiens, UniProt P42336); assay: Inhibition of human recombinant His6-tagged PI3K p110alpha expressed in baculovirus infected cells using DiC8-PI(4,5)P2 as substrate after 20 mins by AlphaScreen assay
[4] = biological target: Phosphatidylinositol 4,5-bisphosphate 3-kinase catalytic subunit beta isoform (Homo sapiens, UniProt P42338); assay: Inhibition of human recombinant His6-tagged PI3K p110beta expressed in baculovirus infected cells using DiC8-PI(4,5)P2 as substrate after 20 mins by AlphaScreen assay
Homo sapiens = species: Homo sapiens; assay: Selectivity ratio of IC50 for human PI3K p110alpha to IC50 for human PI3K p110beta
Cytochrome P450 2C9 = Cytochrome P450 2C9 (Homo sapiens, UniProt P11712); assay: Inhibition of CYP2C9; assay type: ADME
Cytochrome P450 3A4 = Cytochrome P450 3A4 (Homo sapiens, UniProt P08684); assay: Inhibition of CYP3A4; assay type: ADME
Chain of Cytochrome P450 3A4 (P08684 whole entry): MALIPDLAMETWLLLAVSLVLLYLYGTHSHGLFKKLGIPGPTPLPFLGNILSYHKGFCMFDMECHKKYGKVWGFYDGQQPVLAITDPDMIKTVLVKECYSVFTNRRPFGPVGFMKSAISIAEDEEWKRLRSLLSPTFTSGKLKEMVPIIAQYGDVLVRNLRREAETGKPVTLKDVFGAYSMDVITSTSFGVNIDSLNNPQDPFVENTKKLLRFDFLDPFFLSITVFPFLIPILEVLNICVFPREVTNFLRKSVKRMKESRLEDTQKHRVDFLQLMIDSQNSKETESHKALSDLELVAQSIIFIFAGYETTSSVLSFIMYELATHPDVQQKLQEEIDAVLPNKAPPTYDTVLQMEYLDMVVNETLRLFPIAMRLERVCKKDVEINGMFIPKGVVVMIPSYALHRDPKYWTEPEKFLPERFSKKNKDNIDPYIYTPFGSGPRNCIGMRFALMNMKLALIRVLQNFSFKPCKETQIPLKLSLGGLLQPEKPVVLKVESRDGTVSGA

Chain of Phosphatidylinositol 4,5-bisphosphate 3-kinase catalytic subunit beta isoform (P42338 whole entry, canonical isoform): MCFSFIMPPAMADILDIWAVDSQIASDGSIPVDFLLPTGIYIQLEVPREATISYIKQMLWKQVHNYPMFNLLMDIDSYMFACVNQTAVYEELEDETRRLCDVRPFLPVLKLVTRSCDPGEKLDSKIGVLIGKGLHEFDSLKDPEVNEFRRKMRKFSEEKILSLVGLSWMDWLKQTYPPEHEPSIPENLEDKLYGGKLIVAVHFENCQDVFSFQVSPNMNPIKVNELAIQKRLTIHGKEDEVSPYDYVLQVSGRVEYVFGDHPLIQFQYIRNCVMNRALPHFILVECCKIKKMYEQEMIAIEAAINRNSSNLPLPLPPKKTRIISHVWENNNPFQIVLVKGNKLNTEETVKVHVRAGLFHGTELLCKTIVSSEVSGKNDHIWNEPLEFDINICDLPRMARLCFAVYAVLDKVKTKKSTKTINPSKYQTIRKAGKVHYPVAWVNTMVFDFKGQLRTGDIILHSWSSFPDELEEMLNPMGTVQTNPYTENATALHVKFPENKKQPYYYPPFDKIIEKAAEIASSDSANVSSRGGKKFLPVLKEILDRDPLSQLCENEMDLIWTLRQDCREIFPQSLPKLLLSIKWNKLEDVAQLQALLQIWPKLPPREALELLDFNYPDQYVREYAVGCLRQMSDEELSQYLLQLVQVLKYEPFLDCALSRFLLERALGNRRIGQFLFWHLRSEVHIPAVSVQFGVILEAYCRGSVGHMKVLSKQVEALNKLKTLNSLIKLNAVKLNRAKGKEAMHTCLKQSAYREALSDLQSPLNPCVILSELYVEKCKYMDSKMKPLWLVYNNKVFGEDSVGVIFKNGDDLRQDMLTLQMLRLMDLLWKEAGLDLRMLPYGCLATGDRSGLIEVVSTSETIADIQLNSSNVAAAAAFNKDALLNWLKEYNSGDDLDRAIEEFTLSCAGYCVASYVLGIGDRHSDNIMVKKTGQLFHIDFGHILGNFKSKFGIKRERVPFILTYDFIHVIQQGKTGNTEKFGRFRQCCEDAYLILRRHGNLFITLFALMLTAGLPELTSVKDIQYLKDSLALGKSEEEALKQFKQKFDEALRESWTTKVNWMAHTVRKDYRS
Chain of Phosphatidylinositol 4,5-bisphosphate 3-kinase catalytic subunit alpha isoform (P42336 whole entry, canonical isoform): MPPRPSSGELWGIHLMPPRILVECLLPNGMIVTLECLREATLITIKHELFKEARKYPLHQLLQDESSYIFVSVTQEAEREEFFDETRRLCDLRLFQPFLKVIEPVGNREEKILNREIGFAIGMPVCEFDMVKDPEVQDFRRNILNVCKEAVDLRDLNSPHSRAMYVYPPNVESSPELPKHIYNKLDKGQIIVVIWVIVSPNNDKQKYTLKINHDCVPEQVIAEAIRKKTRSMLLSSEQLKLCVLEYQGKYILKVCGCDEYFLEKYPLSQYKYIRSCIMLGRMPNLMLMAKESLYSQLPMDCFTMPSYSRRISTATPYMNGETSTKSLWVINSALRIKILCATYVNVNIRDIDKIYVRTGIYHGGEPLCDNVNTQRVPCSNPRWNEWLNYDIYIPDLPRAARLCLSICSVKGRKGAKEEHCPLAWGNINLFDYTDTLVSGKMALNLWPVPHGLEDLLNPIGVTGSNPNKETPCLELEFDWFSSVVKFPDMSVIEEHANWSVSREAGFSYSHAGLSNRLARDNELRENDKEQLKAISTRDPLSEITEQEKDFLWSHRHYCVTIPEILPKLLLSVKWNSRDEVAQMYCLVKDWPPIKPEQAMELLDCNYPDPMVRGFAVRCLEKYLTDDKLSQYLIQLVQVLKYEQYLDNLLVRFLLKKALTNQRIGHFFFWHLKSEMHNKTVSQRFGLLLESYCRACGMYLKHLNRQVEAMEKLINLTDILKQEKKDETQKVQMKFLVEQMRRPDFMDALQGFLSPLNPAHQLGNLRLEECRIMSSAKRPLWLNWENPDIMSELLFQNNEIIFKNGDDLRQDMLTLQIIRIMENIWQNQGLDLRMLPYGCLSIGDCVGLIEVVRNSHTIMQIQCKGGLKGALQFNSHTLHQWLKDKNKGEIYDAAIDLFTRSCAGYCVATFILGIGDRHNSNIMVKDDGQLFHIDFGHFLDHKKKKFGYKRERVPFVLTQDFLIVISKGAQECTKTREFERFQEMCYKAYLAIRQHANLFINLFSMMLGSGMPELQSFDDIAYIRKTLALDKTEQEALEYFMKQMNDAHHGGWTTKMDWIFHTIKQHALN
Chain of Cytochrome P450 2C9 (P11712 whole entry): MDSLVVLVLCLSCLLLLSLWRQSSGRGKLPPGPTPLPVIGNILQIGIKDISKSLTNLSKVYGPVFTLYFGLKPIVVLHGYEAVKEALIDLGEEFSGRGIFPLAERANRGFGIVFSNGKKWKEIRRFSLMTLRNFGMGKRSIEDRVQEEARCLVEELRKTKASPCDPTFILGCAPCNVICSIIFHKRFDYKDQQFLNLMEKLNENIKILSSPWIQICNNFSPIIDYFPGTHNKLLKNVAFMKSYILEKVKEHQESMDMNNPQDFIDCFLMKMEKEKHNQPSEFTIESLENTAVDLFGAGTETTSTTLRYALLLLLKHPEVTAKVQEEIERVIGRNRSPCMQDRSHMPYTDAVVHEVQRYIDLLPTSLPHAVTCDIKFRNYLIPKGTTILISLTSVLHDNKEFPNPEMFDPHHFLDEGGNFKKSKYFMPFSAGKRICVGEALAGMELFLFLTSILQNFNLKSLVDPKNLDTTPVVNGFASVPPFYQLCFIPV

## Cc1cc([C@@H](C)Nc2ccccc2C(=O)O)c2nc(N3CCOCC3)cc(=O)n2c1 [AZD-6482]
Rattus norvegicus
  Activity: Dose-dependent effect
[1]
  pIC50: 5.36

## O=c1cc(-c2cn[nH]c2)nc(NCc2cccc3ccccc23)[nH]1
[2]
  logD: 1.9
[3]
  pIC50: 4.21
[4]
  pIC50: 4.96

## CCN(Cc1cccc2ccccc12)c1cc(N2CCOCC2)nc(=O)[nH]1
Homo sapiens
  Ratio IC50: 628
[2]
  logD: 2.5
[3]
  pIC50: 4.08
[4]
  pIC50: 6.89

## CC(C)(CO)CN(Cc1cccc2ccccc12)c1cc(N2CCOCC2)nc(=O)[nH]1
Homo sapiens
  Ratio IC50: 143
[2]
  logD: 3.15
[3]
  pIC50: 3.69
[4]
  pIC50: 5.85

## CN(C)CCCN(Cc1cccc2ccccc12)c1cc(N2CCOCC2)nc(=O)[nH]1
Homo sapiens
  Ratio IC50: > 64
[2]
  logD: 1.5
[3]
  pIC50: < 4.08
[4]
  pIC50: 5.92

## CC(O)CN(Cc1cccc2ccccc12)c1cc(N2CCOCC2)nc(=O)[nH]1 (stereo unspecified)
Homo sapiens
  Ratio IC50: 808
[2]
  logD: 2
[3]
  pIC50: 3.95
[4]
  pIC50: 6.85

## CN(C)CCN(Cc1cccc2ccccc12)c1cc(N2CCOCC2)nc(=O)[nH]1
Homo sapiens
  Ratio IC50: > 26
[2]
  logD: 1.4
[3]
  pIC50: < 4.08
[4]
  pIC50: 5.51

## O=c1nc(N2CCOCC2)cc(N(Cc2cccc3ccccc23)C2CC2)[nH]1
Homo sapiens
  Ratio IC50: 78
[2]
  logD: 2.6
[3]
  pIC50: 4.12
[4]
  pIC50: 6.01

## O=c1nc(N2CCOCC2)cc(N(CCCO)Cc2cccc3ccccc23)[nH]1
Homo sapiens
  Ratio IC50: 524
[2]
  logD: 1.75
[3]
  pIC50: 4.29
[4]
  pIC50: 7.00

## O=c1cc(N2CCC(O)CC2)nc(NCc2cccc3ccccc23)[nH]1
[2]
  logD: 1.6
[3]
  pIC50: 3.80
[4]
  pIC50: 4.51

## COC1CN(c2cc(=O)[nH]c(NCc3cccc4ccccc34)n2)C1
[2]
  logD: 2.7
[3]
  pIC50: 4.08
[4]
  pIC50: 4.62

## Cc1cc(-c2cc(=O)[nH]c(NCc3cccc4ccccc34)n2)ccn1
Cytochrome P450 2C9
  pIC50: 6.40
[2]
  logD: 2.6
Cytochrome P450 3A4
  pIC50: 6.15
[3]
  pIC50: 6.08
[4]
  pIC50: 8.15

## O=c1nc(N2CCOCC2)cc(N(CCO)Cc2cccc3ccccc23)[nH]1
Homo sapiens
  Ratio IC50: 340
[2]
  logD: 1.55
[3]
  pIC50: 4.51
[4]
  pIC50: 7.05

## O=c1nc(N2CCOCC2)cc(N(CCCCO)Cc2cccc3ccccc23)[nH]1
Homo sapiens
  Ratio IC50: 373
[2]
  logD: 1.8
[3]
  pIC50: 4.13
[4]
  pIC50: 6.70

## CCC(O)CN(Cc1cccc2ccccc12)c1cc(N2CCOCC2)nc(=O)[nH]1 (stereo unspecified)
Homo sapiens
  Ratio IC50: 690
[2]
  logD: 2.5
[3]
  pIC50: 3.83
[4]
  pIC50: 6.66

## C[C@@H]1CN(c2cc(N(CCO)Cc3cccc4ccccc34)[nH]c(=O)n2)CCO1
[2]
  logD: 1.9
[3]
  pIC50: 3.46
[4]
  pIC50: 6.00

## CN(Cc1cccc2ccccc12)c1cc(N2CCOCC2)nc(=O)[nH]1
Homo sapiens
  Ratio IC50: 355
[2]
  logD: 2.37
[3]
  pIC50: 3.67
[4]
  pIC50: 6.22

## CC1CN(c2cc(=O)[nH]c(NCc3cccc4ccccc34)n2)CCO1 (stereo unspecified)
Homo sapiens
  Ratio IC50: 65
[2]
  logD: 2.9
[3]
  pIC50: 5.66
[4]
  pIC50: 7.47

## O=c1nc(N2CCOCC2)cc(N(Cc2cccc3ccccc23)CC(O)C(F)(F)F)[nH]1 (stereo unspecified)
Homo sapiens
  Ratio IC50: 58
[2]
  logD: 3
[3]
  pIC50: 4.24
[4]
  pIC50: 6.01
